From publication PMC8567357 (ACS Omega, 2021)
Where two headings read alike, the source gives them in different places.

Experiments:
[1] = biological target: Pyruvate Dehydrogenase Kinase-1 (PDK-1) (Homo sapiens, UniProt Q15118); experiment: Pyruvate dehydrogenase kinase; assay type: biochemical; details: for inhibition at 100 µg/mL: read-out: PDK-1 mean inhibitory % ± SD
Procedure, shortened: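 PDK-1 activity measured by the Kinase-Glo luminescent method. Wells held 10× assay buffer (250 mM Tris–HCl, 50 mM MgCl₂, 5 mM EGTA, 10 mM EDTA, 10 mM DTT), test compound (25–300 μg), and added solutions of PDH E1 (10 μM), ATP (10 μM) and PDK-1 (20 μM) in KCl/K₃PO₄/MgCl₂ buffer. Incubated 30 min at 37 °C, then Kinase-Glo reagent for 10 min at room temperature, and luminescence read. Controls: PBS or 1% DMSO; sodium dichloroacetate 1000 μM as reference. Mean ± SD of two replicates.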

[2] = biological target: purified recombinant human LDHA protein (Homo sapiens, UniProt P00338); experiment: Lactate dehydrogenase; assay type: biochemical; details: for inhibition at 100 µg/mL: read-out: LDHA mean inhibitory % ± SD
[3] = DPPH radical scavenging effect; details: for IC50: read-out: DPPH mean IC50
Procedure, shortened: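 Ethanolic DPPH was mixed with an equal volume of each sample concentration, shaken, and kept 1 h at room temperature in the dark. Residual DPPH absorbance was read at 519 nm against a control without test compound. BHT was the positive control. Scavenging % was calculated from compound and control absorbances. IC50 was taken from the scavenging-versus-concentration plot. Values are means of two determinations ± SD.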

[4] = system: Enterococcus faecalis (ATCC 29122); experiment: Antibacterial assay; assay type: cell-based; details: ATCC29122, read-out: Enterococcus faecalis mean IC50 (μM)
Procedure, shortened: (§1)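 Hospital-collected standard isolates were grown fresh on nutrient agar and suspended in nutrient broth to 0.5 McFarland. Test compound was mixed with 2 × 10⁷ CFU/mL in sterile BHI and shaken 60 min at 37 °C. Samples were serially diluted in BHI, plated, and incubated 24 h at 37 °C. Residual CFU were compared with the initial inoculum. IC50 is the mean of two measurements. Ampicillin was the positive reference.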

[5] = system: E. coli (ATCC 25922); experiment: Antibacterial assay; assay type: cell-based; details: Escherichia coli
Procedure, shortened: as §1

[6] = Cytotoxicity assay; assay type: cell-based, human; details: human, LoVo cells (colorectal cancer cell line)
Procedure, shortened: (§2)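 ATCC-sourced cells were cultured 24 h at 37 °C in 5% CO₂ with test compound (25, 50, 75, 100, 200, 400 μg) diluted in DMEM with 10% FBS. LDH released into the supernatant was measured by end-point ELISA, with OD read at 550 nm. Controls were 0.1% Triton X-100 (positive) and medium alone (negative). Viability is % OD relative to control, at 100 μg final, mean ± SD (n = 2). IC50 was taken from the viability-versus-concentration plot.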

[7] = Cytotoxicity assay; assay type: cell-based, human; details: human, HCT-116 cells (colorectal cancer cell line)
Procedure, shortened: as §2

[8] = system: LoVo cells; experiment: Cytotoxicity assay; assay type: cell-based, human; details: for IC50: Homo sapiens, LoVo
Procedure, shortened: as §2

[9] = system: HCT-116 cells; experiment: Cytotoxicity assay; assay type: cell-based, human; details: for IC50: Homo sapiens
Procedure, shortened: as §2

[10] = ATCC25922, read-out: E. coli mean IC50 (μM)
[11] = ATCC25922, read-out: E. coli mean IC50 (μg/mL) ± SD
[12] = PDK1 IC50 (μg/mL) ± SD, mean of two determinations
[13] = LDHA IC50 (μg/mL) ± SD, mean of two determinations
[14] = read-out: LoVo cells mean IC50 (μM)
[15] = read-out: LoVo cells mean IC50 (μg/mL) ± SD
[16] = HCT-116, read-out: HCT-116 mean IC50 (μM)
[17] = HCT-116, read-out: HCT-116 mean IC50 (μg/mL) ± SD

Pyruvate Dehydrogenase Kinase-1 (PDK-1), sequence (Q15118 29-436): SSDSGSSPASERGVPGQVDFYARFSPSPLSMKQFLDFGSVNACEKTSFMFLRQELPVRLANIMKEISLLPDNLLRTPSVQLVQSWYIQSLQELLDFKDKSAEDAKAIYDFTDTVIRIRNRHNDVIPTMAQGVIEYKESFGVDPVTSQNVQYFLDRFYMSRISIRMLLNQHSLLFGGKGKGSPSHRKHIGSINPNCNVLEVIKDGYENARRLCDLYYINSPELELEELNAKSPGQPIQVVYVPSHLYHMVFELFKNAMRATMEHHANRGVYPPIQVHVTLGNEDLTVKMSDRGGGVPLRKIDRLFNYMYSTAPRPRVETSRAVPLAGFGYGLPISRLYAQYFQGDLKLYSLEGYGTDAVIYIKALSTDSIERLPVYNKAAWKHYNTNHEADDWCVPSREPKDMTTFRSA

Compound | inhibition at 100 µg/mL [1] | inhibition at 100 µg/mL [2] | DPPH mean IC50 (μg/mL) ± SD [3] | IC50 [3] | IC50 [4] | IC50 [5, 10] | IC50 [5, 11] | IC50 ([1]; PDK1 IC50 (μM)) | IC50 [1, 12] | IC50 ([2]; LDHA IC50 (μM)) | IC50 [2, 13] | viability at 24 h, 100 μg/mL [6] | viability at 24 h, 100 μg/mL [7] | IC50 [8, 14] | IC50 [8, 15] | IC50 [9, 16] | IC50 [9, 17] | mean % of viable LoVo cells (positive control) ([8]; 0.1% in assay medium) | mean % of viable HCT-116 cell (positive control) ([9]; 0.1% in assay medium)
N#Cc1c(N)sc2c1CCCC2 [1c, 2-amino-4,5,6,7-tetrahydro-benzo[b]thiophene-3-carbonitrile] | 11.2 ± 3.18% | 23.1 ± 3.05% | 332.5 ± 17.68 µg/mL | 1870 µM | 119 µM | 147 µM | 26.2 ± 1.06 µg/mL |  |  |  |  |  |  |  |  |  |  |  | 
CCOC(=O)Nc1sc2c(c1C(=O)OCC)CCC(c1ccccc1)C2 (stereo not drawn) [3a, Ethyl 2-((Ethoxycarbonyl)amino)-6-phenyl-4,5,6,7-tetrahydrobenzo[b]thiophene-3-carboxylate] | 21.5 ± 2.4% | 28.8 ± 2.06% | 665.0 ± 21.21 µg/mL | 1780 µM | 102 µM | 72.4 µM | 27.1 ± 0.35 µg/mL |  |  |  |  |  |  |  |  |  |  |  | 
CCOC(=O)c1c(NC(=O)c2cccs2)sc2c1CCC(c1ccccc1)C2 (stereo not drawn) [3e, Ethyl 6-Phenyl-2-(thiophene-2-carboxamido)-4,5,6,7-tetrahydrobenzo[b] thiophene-3-carboxylate] | 18.4 ± 1.98% | 18.4 ± 1.98% | 595.0 ± 21.21 µg/mL | 1450 µM | 90.6 µM | 89.4 µM | 36.8 ± 1.7 µg/mL |  |  |  |  |  |  |  |  |  |  |  | 
CCOC(=O)c1c(NC(=O)CN2CCOCC2)sc2c1CCC(c1ccccc1)C2 (stereo not drawn) [5a, Ethyl 2-(2-Morpholinoacetamido)-6-phenyl-4,5,6,7-tetrahydrobenzo[b]thiophene-3-carboxylate] | 41 ± 2.83% | 30.8 ± 1.7% | 440.0 ± 28.28 µg/mL | 1030 µM | 62.2 µM | 62.8 µM | 26.9 ± 0.57 µg/mL |  |  |  |  |  |  |  |  |  |  |  | 
Cc1cc(C(C)(C)C)c(O)c(C(C)(C)C)c1 [BHT, butylated hydroxy toluene, reference compound] |  |  | 54.0 ± 5.66 µg/mL | 245 µM |  |  |  |  |  |  |  |  |  |  |  |  |  |  | 
CC1(C)S[C@@H]2[C@H](NC(=O)[C@H](N)c3ccccc3)C(=O)N2[C@H]1C(=O)O [ampicillin, reference compound] |  |  |  |  | 36.5 µM | 58 µM | 20.2 ± 1.77 µg/mL |  |  |  |  |  |  |  |  |  |  |  | 
CCOC(=O)c1c(N)sc2c1CCC(c1ccccc1)C2 (stereo not drawn) [compound 1a, 2-amino-6-phenyl-4,5,6,7-tetrahydrobenzo[b]thiophene-3-carboxylic acid ethyl ester] | 12.3 ± 1.91% | 19.2 ± 3.18% | 390.5 ± 13.44 µg/mL | 1300 µM | 146 µM | 82.6 µM | 24.9 ± 0.99 µg/mL |  |  |  |  |  |  |  |  |  |  |  | 
N#Cc1c(N)sc2c1CCC(c1ccccc1)C2 (stereo not drawn) [compound 1b, 2-amino-6-phenyl-4,5,6,7-tetrahydrobenzo[b]thiophene-3-carbonitrile] | 87 ± 2.83% | 74.1 ± 2.97% | 110.0 ± 14.14 µg/mL | 432 µM | 83.4 µM |  |  | 224 µM | 224 µM | 252 µM | 252 µM | 56.5 ± 0.71% | 53.5 ± 2.12% |  |  |  |  |  | 
CCOC(=O)Nc1sc2c(c1C#N)CCC(c1ccccc1)C2 (stereo not drawn) [compound 3b, Ethyl (3-Cyano-6-phenyl-4,5,6,7-tetrahydrobenzo[b]thiophen-2-yl)carbamate] | 51.5 ± 3.54% | 19.3 ± 0.85% | 130.0 ± 14.14 µg/mL | 398 µM | 83.5 µM |  |  | 302 µM | 302 µM | 892 µM | 891 µM | 35.5 ± 2.12% | 28 ± 1.41% | 250 µM | 81.5 ± 3.54 µg/mL | 218 µM | 71 ± 2.83 µg/mL |  | 
N#Cc1c(N2C(=O)CCC2=O)sc2c1CCC(c1ccccc1)C2 (stereo not drawn) [compound 7, 2-(2,5-Dioxopyrrolidin-1-yl)-6-phenyl-4,5,6,7-tetrahydrobenzo[b]thiophene-3-carbonitrile] | 35.9 ± 4.1% | 48.8 ± 5.3% | 222.5 ± 17.68 µg/mL | 661 µM | 83.5 µM | 82.9 µM | 27.9 ± 2.26 µg/mL | 428 µM | 428 µM | 276 µM | 276 µM | 51.5 ± 2.12% | 47.2 ± 1.06% | 323 µM | 108 ± 3.54 µg/mL | 288 µM | 97 ± 2.83 µg/mL |  | 
CN(C)C=Nc1sc2c(c1C#N)CCC(c1ccccc1)C2 (stereo not drawn) [compound 9, N′-(3-Cyano-6-phenyl-4,5,6,7-tetrahydrobenzo[b]thiophen-2-yl)-N,N-dimethyl Formamidine] | 36.5 ± 2.12% | 32.6 ± 2.33% | 210.0 ± 28.28 µg/mL | 679 µM | 111 µM | 94.9 µM | 29.4 ± 1.2 µg/mL |  |  |  |  | 71.8 ± 2.55% | 69 ± 1.41% | 642 µM | 198 ± 4.95 µg/mL | 524 µM | 162 ± 4.24 µg/mL |  | 
COc1ccc(C=Nc2sc3c(c2C#N)CCCC3)cc1O [compound 11, 2-((3-Hydroxy-4-methoxybenzylidene)amino)-4,5,6,7-tetrahydrobenzo[b]thiophene-3-carbonitrile] | 23.7 ± 2.4% | 29.6 ± 1.98% | 332.5 ± 17.68 µg/mL | 1060 µM | 126 µM | 181 µM | 56.6 ± 1.98 µg/mL |  |  |  |  | 63.8 ± 1.77% | 60.5 ± 2.12% | 474 µM | 148 ± 4.24 µg/mL | 403 µM | 126 ± 4.25 µg/mL |  | 
Triton X-100 [reference compound] |  |  |  |  |  |  |  |  |  |  |  |  |  |  |  |  |  | 0.00% | 0.00%
